Source: ChEMBL document CHEMBL1131499, “Molecular features associated with polyamine modulation of NMDA receptors” (J Med Chem, 1998)

Legend:
[1] = Dissociation constant (pK1)
[2] = target: Glutamate NMDA receptor (Rattus norvegicus) (UniProt P35439+Q00959+Q00960+Q00961+Q62645+Q8VHN2+Q9R1M7); assay: Enhanced binding of [3H]MK-801 to N-methyl-D-aspartate glutamate receptor in presence of spermine; assay type: protein-complex assay
Summary of the method: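 Forebrain membranes (minus cerebellum and brainstem) from adult male Sprague–Dawley rats, prepared by buffy-coat centrifugation in 5 mM HEPES/4.5 mM Tris pH 7.6 with EDTA washes, then stored frozen. About 50 μg protein incubated with [³H]MK-801 (final 4–4.5 nM) plus spermine, without added glutamate or glycine, for 2 h at room temperature. Filtered on polyethylenimine-soaked glass fiber filters. Nonspecific binding defined with 100 μM PCP; counted by scintillation.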

[3] = Dissociation constant (pK2)
[4] = Partition coefficient (logP)

SMILES	pKa [1]	Sp Max [2]	pKa [3]	ΔpK [4]
CN(C)CCCN(C)C	9.81	22%	7.77	
NCCCNCCO	10.3	16%	8.19	2.09
CC1(C)CC(N)CC(C)(C)N1	10.6		7.9	2.73
C=CCN(CC=C)CCCN(CC=C)CC=C	8.8		6.96	1.84
CN1CC2CC1C[C@@H](N)C2 (stereo not given in full)		8%		
CN(C)C1CC(C)(C)NC(C)(C)C1	10.6		7.67	2.89
NC1CCN(Cc2ccccc2)CC1	9.79		7.05	2.74
OCCNC1CCN(Cc2ccccc2)CC1	9.24		6.67	2.57
CNCCCN	10.7	15%	8.66	2.01
CN1CC2CC1C[C@H](N)C2 (stereo not given in full)		13%		
NCC(=O)CN	8.32	72%	6.89	1.43
CNCCCNC	10.7	16%	8.68	2.02
C1CCN(CCCN2CCCCC2)CC1	10.4		8.33	2.06
CC1(C)CC(NCCO)CC(C)(C)N1	10.5		7.42	3.1
CN(C)CC(C)(C)CN	10.3		7.13	3.15
CN(C)C1CCNCC1	10.7	44%	7.71	2.95
NCC(O)CN		35%	8.14	1.54
NC1CCNCC1	10.6	12%	8.1	2.53
CC(C)(CN)CN	10.2	5%	7.81	2.37
NCCCN	10.6	22%	8.69	1.86
C1CCN(C2CCNCC2)CC1 [[1,4']Bipiperidinyl]	10.7		7.97	2.76
CNC1CCN(C)CC1	10.1	2%	7.34	2.75
CNCC(C)CNC	10.6	11%	8.29	2.26
